Laboratory results taken from ChEMBL document CHEMBL2390882, “Synthesis and biological evaluation of novel thiazolidinone derivatives as potential anti-inflammatory agents” (Eur J Med Chem, 2013).
pIC50: −log10 of the molar value. Values joined by “and” are separate entries in the source; they are usually repeats but may differ in a detail not shown here. Identical values can stand only once. Active and inactive are the calls of the source. The rule behind the calls is not given here.

Legend:
RAW264.7 [1] = experiment: Cytotoxicity against mouse RAW264.7 cells assessed as cell viability at 20 uM after 48 hrs by MTT assay; assay type: cell-based; settings: raw264.7, 48 h
How it was run: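 RAW264.7 cells seeded at 5000/well in 1640 medium with 5% heat-inactivated serum and grown 24 h before treatment. Compounds (DMSO stock) tested at 20 µM final for 48 h. MTT (5 mg/ml in 0.9% NaCl) added for 3 h, formazan dissolved in DMSO, absorbance read at 570 nm.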

RAW264.7 [2] = experiment: Antiinflammatory activity in mouse RAW264.7 cells assessed as inhibition of LPS-induced TNFalpha release at 10 uM incubated for 2 hrs prior to LPS challenge measured after 22 hrs by ELISA relative to LPS-treated control; assay type: functional
How it was run: (§1)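 RAW 264.7 macrophages in DMEM with 10% heat-inactivated FBS, plated at 4.0×10⁵/plate overnight. Pretreated 2 h with compound at 10 µM (curcumin 10 µM as reference), then LPS 0.5 µg/ml for 22 h. Medium cytokine measured by mouse ELISA kit and normalized to cell-lysate total protein. Expressed as % of LPS control, mean ±SEM of 4 independent experiments.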

RAW264.7 [3] = experiment: Antiinflammatory activity in mouse RAW264.7 cells assessed as inhibition of LPS-induced IL6 release at 10 uM incubated for 2 hrs prior to LPS challenge measured after 22 hrs by ELISA relative to LPS-treated control; assay type: functional; settings: for inhibition at 10 µM: Mus musculus, RAW264.7; how it was run: as §1
RAW264.7 [4] = experiment: Antiinflammatory activity in mouse RAW264.7 cells assessed as inhibition of LPS-induced TNFalpha release incubated for 2 hrs prior to LPS challenge measured after 22 hrs by ELISA; assay type: functional, cell-based
How it was run: (§2)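 RAW 264.7 cells plated at 1.2×10⁶/plate overnight, pretreated 2 h at 0.3, 1.1, 3.3 and 10 µM, then stimulated with LPS 0.5 µg/ml for 22 h. Secreted cytokine quantified by ELISA and normalized to total cell protein, given as % of LPS control. IC50 derived from the concentration-response, 3-5 independent experiments.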

Mus musculus [5] = experiment: Antiinflammatory activity in C57BL/6 mouse assessed as decrease in LPS-induced septic death at 15 mg/kg, ip administered 15 mins prior to LPS challenge measured every 1 day for 7 days relative to LPS-treated control; assay type: functional, organism-based; design: dose 15 mg/kg
How it was run: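 Male C57BL/6 mice, 18-22 g ([…]), acclimatized at least 7 days. Drug at 2 mg/mL in macrogol 15 hydroxystearate (5-10%) with or without MCT (0.5-2%), dosed i.p. 15 min before LPS (20 mg/kg i.v.). Vehicle controls received 10% solubilizer with 2% MCT. Survival recorded daily for 7 days, n=12 per group.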

Mus musculus [6] = experiment: Antiinflammatory activity in LPS-treated C57BL/6 mouse assessed as survival rate at 15 mg/kg, ip administered 15 mins measured every 1 day for 7 days relative to LPS-treated control; assay type: functional; settings: C57BL/6, ip, route intraperitoneal
How it was run: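 Male C57BL/6 mice (18-22 g, acclimatized ≥7 days) got LPS 20 mg/kg i.v. and drug 15 mg/kg i.p. either 15 min before or 15 min after. The drug was given at 2 mg/mL in macrogol 15 hydroxystearate (5-10% final), with or without MCT (0.5-2%), dissolved at 37 °C. Controls received vehicle. Survival was recorded daily for 7 days, with 12 mice per group.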

RAW264.7 [7] = experiment: Antiinflammatory activity in mouse RAW264.7 cells assessed as inhibition of LPS-induced IL6 release incubated for 2 hrs prior to LPS challenge measured after 22 hrs by ELISA; assay type: functional, cell-based; how it was run: as §2

Row | Structure (SMILES) | Activity (RAW264.7 [1]) | inhibition (RAW264.7 [2]) | inhibition (RAW264.7 [3]) | further results
1 | O=c1/c(=C/c2ccccc2Cl)sc2nc3ccccc3n12 | Non-toxic | Active | Active | –
2 | Cn1cccc1/C=c1\sc2n(c1=O)CCN=2 | Non-toxic | – | – | inhibition at 10 µM (RAW264.7 [2]): > 50%; inhibition at 10 µM (RAW264.7 [3]): > 50%
3 | CCOC(=O)C1=C(C)N=c2s/c(=C\c3ccc(N4CCOCC4)cc3)c(=O)n2C1c1ccccc1 (centres undefined) | Non-toxic | – | – | pIC50 (RAW264.7 [4]): 5.38; inhibition (RAW264.7 [4]): Dose-dependent effect; inhibition at 10 µM (RAW264.7 [2]): 62%; Activity (Mus musculus [5]): inactive; survival at 15 mg/kg (Mus musculus [6]): 70%; inhibition at 10 µM (RAW264.7 [3]): 92%; pIC50 (RAW264.7 [7]): 6.08; inhibition (RAW264.7 [7]): Dose-dependent effect
4 | COc1ccccc1/C=c1\sc2nc3ccccc3n2c1=O | Non-toxic | Active | Active | –
5 | O=c1/c(=C/c2c[nH]c3ccccc23)sc2ncnn12 | Non-toxic | Active | – | inhibition at 10 µM (RAW264.7 [3]): > 50%
6 | COc1cccc(/C=c2\sc3ncnn3c2=O)c1OC | Non-toxic | Active | Active | –
7 | O=c1/c(=C/c2ccccc2F)sc2nc3ccccc3n12 | Non-toxic | Active | Active | –
8 | CCOC(=O)C1=C(C)N=c2s/c(=C\c3ccc(C)s3)c(=O)n2C1c1ccccc1 (centres undefined) | Non-toxic | Active | – | inhibition at 10 µM (RAW264.7 [3]): > 50%
9 | CCOC(=O)C1=C(C)N=c2s/c(=C\c3ccccc3F)c(=O)n2C1c1ccccc1 (centres undefined) | Non-toxic | Active | Active | –
10 | O=c1/c(=C/c2ccc3ccccc3c2)sc2nc3ccccc3n12 | Non-toxic | Active | Active | –
11 | Cc1ccc(/C=c2\sc3nc4ccccc4n3c2=O)s1 | Non-toxic | Active | Active | –
12 | O=c1/c(=C/c2ccccc2Br)sc2nc3ccccc3n12 | Non-toxic | Active | Active | –
13 | COc1ccc(/C=c2\sc3nc4ccccc4n3c2=O)cc1O | Non-toxic | Active | Active | –
14 | Cc1ccc(/C=c2\sc3n(c2=O)CCN=3)s1 | Non-toxic | – | Active | inhibition at 10 µM (RAW264.7 [2]): > 50%
15 | O=c1/c(=C/c2ccc(N3CCOCC3)cc2)sc2nc3ccccc3n12 | Non-toxic | Active | Active | –
16 | CCOC(=O)C1=C(C)N=c2s/c(=C\c3ccc(C)cc3C)c(=O)n2C1c1ccccc1 (centres undefined) | Non-toxic | Active | Active | –

Row | Structure (SMILES) | Activity (RAW264.7 [1]) | inhibition (RAW264.7 [2]) | inhibition (RAW264.7 [3]) | further results
17 | CCOC(=O)C1=C(C)N=c2s/c(=C\c3cccc4ccccc34)c(=O)n2C1c1ccccc1 (centres undefined) | Non-toxic | Active | Active | –
18 | O=c1/c(=C/c2ccccc2Br)sc2ncnn12 | Non-toxic | – | – | inhibition at 10 µM (RAW264.7 [2]): > 50%; inhibition at 10 µM (RAW264.7 [3]): > 50%
19 | O=c1/c(=C/c2ccc(N3CCOCC3)cc2)sc2n1CCN=2 | Non-toxic | Active | – | inhibition at 10 µM (RAW264.7 [3]): > 50%
20 | O=c1/c(=C/c2ccccc2Cl)sc2n1CCN=2 | Non-toxic | Active | Active | –
21 | O=c1/c(=C/c2cccs2)sc2nc3ccccc3n12 | Non-toxic | Active | Active | –
22 | Cc1ccc(/C=c2\sc3ncnn3c2=O)s1 | Non-toxic | Active | Active | –
23 | CCOc1ccc(Br)cc1/C=c1\sc2nc3ccccc3n2c1=O | Non-toxic | Active | Active | –
24 | CCOC(=O)C1=C(C)N=c2s/c(=C\c3ccccc3Br)c(=O)n2C1c1ccccc1 (centres undefined) | Non-toxic | Active | Active | –
25 | O=c1/c(=C/c2c[nH]c3ccccc23)sc2nc3ccccc3n12 | Non-toxic | Active | – | inhibition at 10 µM (RAW264.7 [3]): > 50%
26 | CCOC(=O)C1=C(C)N=c2s/c(=C\c3cccn3C)c(=O)n2C1c1ccccc1 (centres undefined) | Non-toxic | – | – | pIC50 (RAW264.7 [4]): < 5.00; inhibition at 10 µM (RAW264.7 [2]): 60%; inhibition (INH) (RAW264.7 [3]): 50% and 87%; pIC50 (RAW264.7 [7]): 5.19
27 | CCOC(=O)C1=C(C)N=c2s/c(=C\c3cccc(OC)c3O)c(=O)n2C1c1ccccc1 (centres undefined) | Non-toxic | Active | Active | –
28 | COc1cc(/C=c2\sc3nc4ccccc4n3c2=O)ccc1O | Non-toxic | Active | Active | –
29 | Cc1ccc(/C=c2\sc3nc4ccccc4n3c2=O)c(C)c1 | Non-toxic | Active | Active | –
30 | O=c1/c(=C/c2cccc(Cl)c2Cl)sc2nc3ccccc3n12 | Non-toxic | Active | Active | –
31 | O=c1/c(=C/c2ccc(N3CCOCC3)cc2)sc2ncnn12 | Non-toxic | – | – | inhibition at 10 µM (RAW264.7 [2]): > 50%; inhibition at 10 µM (RAW264.7 [3]): > 50%
32 | O=c1/c(=C/c2ccccc2[N+](=O)[O-])sc2nc3ccccc3n12 | Non-toxic | Active | Active | –
